Lmaj promast: Leishmania major promastigote growth inhibition, primary screen; AID 1063, 2008; 9% of 200,000 active; inhibition, % at 10 µM; Leishmania major promastigotes, resazurin fluorescence viability; in the data active means inhibition above about 50%;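 further: promastigotes grown with compound for 44 hours at 28 °C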
Calb FLC: C. albicans growth inhibition with fluconazole, primary screen, CaCi-2 strain, Alamar Blue fluorescence. C. albicans CaCi-2 + fluconazole, 48 h. growth inhibition, % (no concentration beside the values). 0.57% of 300,000 active. AID 1979, 2009;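 active means growth inhibition above about 58% in most replicates, limit read from the data, passing the limit was not always enough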;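 further: all wells also contain fluconazole at 8 µg/ml as a sub-toxic cotreatment; 0% = median of DMSO wells and 100% = median of geldanamycin control wells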
T cruzi repl: inhibitors of intracellular T. cruzi growth, primary screen, luminescence, NIH3T3 host cells. AID 1885, 2009. inhibition, % (test concentration not listed). 1.4% of 300,000 active. T. cruzi beta-gal in NIH3T3, 90 h;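 active means mean inhibition across valid replicates above about 55%, limit read from the data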;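 further: signal also drops with host cell toxicity which is not excluded here; 0% = plate median of DMSO wells and 100% = zero luminescence signal; higher percent means less beta-gal luminescence so fewer parasites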
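Incubation – ≥90 h infection period, 3 h prior cell attachment · System – NIH/3T3 fibroblasts plus reporter T. cruzi · Doses – compound pinned at 50 nL/well, DMSO · Read-out basis – percent inhibition of parasite-derived β-gal signal · Signal – luminescent β-galactosidase signal after 60 min lysis · Also added – 5000 T. cruzi trypomastigotes/well · Medium – Low-serum DMEM with 2% FBS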
PolyA inhibitor: polyadenylation inhibitors in yeast reporter cells, primary screen, luminescence, S. cerevisiae. AID 1875, 2009. activity score, % at 12 µM. 0.02% of 300,000 active. S. cerevisiae SKY197-pL101 polyadenylation reporter, beta-gal luminescence; efflux-impaired pdr1/pdr3 knockout yeast; score 100 = 6 SD above DMSO;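 active means lowest replicate activity score at least 50, where 100 means six control SD above control mean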;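 further: yeast exposed to compound for 9 h at 30 °C; higher score means more reporter readthrough which indicates perturbed polyadenylation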
NLRP3 yeast inh: NALP3 inflammasome inhibitors in reconstituted yeast, primary screen, luminescence, uHTS | 0.39% of 330,000 active | Yeast reconstituted NLRP3/ASC/caspase-1, beta-gal luminescence, 24 h | inhibition, % at 10 µM;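 active means inhibition of 50% or more; inactive means inhibition below 50%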;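 further: plate controls were induced DMSO wells for no effect and uninduced yeast grown without galactose for full effect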
NALP1 inh: NALP1 inflammasome inhibitors in reconstituted yeast, colorimetric, S. cerevisiae, triplicate retest | S. cerevisiae NALP1/ASC/caspase-1 growth, X-gal OD620, 72 h | 0.61% of 280,000 active | inhibition, % at 10 µM; in the data active means inhibition mostly above about 24%, no sharp cut-off; inactive means mostly below about 32%
The depositor's hits bear a star; ? = inconclusive; / = no result given. This excerpt belongs to a sample that is enriched for hits.

SMILES	Lmaj promast	Calb FLC	T cruzi repl	PolyA inhibitor	NLRP3 yeast inh	NALP1 inh
C/C(=N/N=C1/NC(=O)CC(C(=O)Nc2ccccc2)S1)c1cccs1 (configuration not stated)	78*	37	0	-1	-2	1
O=C(c1ccc2c3c(cccc13)CC2)C1CCCN(Cc2ccncc2)C1 (configuration not stated)	97*	3	41	-10	26	13
C=CCNC(=O)c1ccccc1NC(=O)c1ccc(Cl)c(S(=O)(=O)Nc2ccccc2)c1	58*	10	10	0	9	18
CCc1cc2c(NCc3ccco3)ncnc2s1	23	32	6	13	42	32
COc1cc(Cl)ccc1NC(=S)N(CCCN1CCOCC1)Cc1cn(C)c2ccccc12	89*	25	17	9	22	12
Cc1cc(C(=O)CSc2nnnn2C)c(C)n1-c1ccc2c(c1)OCCO2	14	-26	-9	35	8	12
O=C(Cc1ccccc1)NNc1ccc2ccccc2c1	96*	?	9	-28	37	-2
COc1ccccc1Oc1ccc(S(=O)(=O)N2CCOCC2)cc1S(=O)(=O)N1CCOCC1	-2	4	1	-5	6	-10
COc1ccc(CN2CCN(CCCc3ccccc3)C(CCO)C2)c(OC)c1 (configuration not stated)	/	-14	1	3	15	-16
CC1CCN(C(=O)CN(c2ccc(Cl)c(C(F)(F)F)c2)S(C)(=O)=O)CC1	69*	-2	2	15	24	9
CN(c1ccccc1)S(=O)(=O)c1cccc(NC(=O)Cn2cnc3ccccc3c2=O)c1	98*	-27	7	-12	7	4
C=CCNCCCCOc1cccc(Br)c1	96*	?	14	-15	0	-1
COc1ccc(S(=O)(=O)N2CCN(CC3CC=CCC3)CC2)cc1 (configuration not stated)	/	0	16	-26	10	12
CN(CC(=O)Nc1cccc(F)c1)CC(=O)N(C)CC(=O)Nc1ccccc1Br	/	/	/	/	20	/
CCCNC(=O)CSc1nnc(-c2ccccc2Br)n1-c1cccc(C(F)(F)F)c1	79*	/	2	/	7	18
C=CCNc1nc(Nc2cc(Cl)ccc2OC)nc(OC)n1	/	8	-4	6	19	25*
O=C(O)c1csc(-c2ccc(Cl)cc2)n1	-9	-9	-13	-4	11	6
COc1ccc(CNC(=S)N/N=C/c2ccncc2)cc1	54*	-1	19	11	5	12
O=[N+]([O-])c1cc(Br)c(OCc2nnc(-c3ccccc3)o2)c(Br)c1	-10	6	67*	-4	20	16
COc1ccccc1NC(=S)N(CCc1c(C)[nH]c2ccccc12)Cc1cccs1	40	-7	22	-3	24	25
Cc1[nH]c(-c2ccc3c(c2)OCO3)nc1C(=O)O	-6	-2	-2	-12	2	14
Cc1ccc(OC(=O)c2ccc([N+](=O)[O-])cc2Cl)cn1	/	-6	-17	-7	4	5
CCS(=O)(=O)N1CCN(S(=O)(=O)c2ccc3c(c2)OCCO3)CC1	/	8	-15	-7	26	7
COc1ccc(OC)c(Nc2nc(NCCO)c3ccccc3n2)c1	/	8	56*	67*	22	20
c1ccc(COc2cccc(CN3CCCCC3)c2)cc1	/	3	14	-11	18	26
COc1ccccc1N1CCN(S(=O)(=O)c2ccc(NC(C)=O)cc2)CC1	/	0	-3	-4	16	0
